Among the data in ChEMBL document CHEMBL2311361, “Diminutive effect on T and B-cell proliferation of non-cytotoxic α-santonin derived 1,2,3-triazoles: a report” (Eur J Med Chem, 2013) are inhibition and Activity values, retold here.

Molecules are shown by their SMILES.

The nature of series [1]: Immunosuppressive activity in Balb/c mouse T cells assessed as inhibition of concanavalin A-induced cell proliferation at 10^-4 M after 48 hrs by MTT assay. Format: functional. Put shortly: (§1)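 Spleens taken aseptically from Balb/c mice (18–22 g). Single-cell suspension made in incomplete RPMI, RBCs lysed with Tris-ammonium chloride, cells washed, resuspended in complete RPMI and checked for viability by trypan blue. Cells seeded at 1 × 10⁶ cells/mL. Compounds in DMSO tested at 1×10⁻⁴, 1×10⁻⁵ and 1×10⁻⁶ M, 48 h, 37 °C, 5% CO₂.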
(In general: Tetrazolium dyes change colour on reduction, which living cells bring about.)

The nature of series [2]: Immunosuppressive activity in Balb/c mouse B cells assessed as inhibition of LPS-induced cell proliferation at 10^-5 M after 48 hrs by MTT assay. Format: functional. Put shortly: as §1
Series [3] is described as follows: Immunosuppressive activity in Balb/c mouse B cells assessed as inhibition of LPS-induced cell proliferation at 10^-6 M after 48 hrs by MTT assay. Format: functional. Put shortly: as §1
A short description of series [4]: Cytotoxicity against in Balb/c mouse T cells at 10^-6 M after 48 hrs by MTT assay. Particulars: t-cell, 1 µM. Format: cell-based. Put shortly:
as §1

Series [5] can be described thus: Cytotoxicity against in Balb/c mouse B cells at 10^-6 M after 48 hrs by MTT assay. In kind it is cell-based. The note with it: 1 µM. Put shortly: as §1
The nature of series [6]: Cytotoxicity against in Balb/c mouse B cells at 10^-4 M after 48 hrs by MTT assay. In kind it is cell-based. The note with it: 100 µM. Summed up:
as §1

A short description of series [7]: Cytotoxicity against in Balb/c mouse B cells at 10^-5 M after 48 hrs by MTT assay. Format: cell-based. Particulars: 10 µM. Summed up: as §1
Series [8] in a line: Immunosuppressive activity in Balb/c mouse T cells assessed as inhibition of concanavalin A-induced cell proliferation at 10^-5 M after 48 hrs by MTT assay. In kind it is functional. Put shortly: as §1
A short description of series [9]: Cytotoxicity against in Balb/c mouse T cells at 10^-4 M after 48 hrs by MTT assay. In kind it is cell-based. Particulars: t-cell, 100 µM. Summed up:
as §1

Series [10] can be described thus: Immunostimulant activity in Balb/c mouse T cells assessed as inhibition of concanavalin A-induced cell proliferation at 10^-6 M after 48 hrs by MTT assay. Format: functional. Put shortly:
as §1

Series [11] can be described thus: Immunosuppressive activity in Balb/c mouse B cells assessed as inhibition of LPS-induced cell proliferation at 10^-4 M after 48 hrs by MTT assay. Format: functional. Summed up:
as §1

The nature of series [12]: Cytotoxicity against in Balb/c mouse T cells at 10^-5 M after 48 hrs by MTT assay. In kind it is cell-based. Particulars: t-cell, 10 µM. Put shortly: as §1
The nature of series [13]: Immunostimulant activity in Balb/c mouse T cells assessed as inhibition of concanavalin A-induced cell proliferation at 10^-4 M after 48 hrs by MTT assay. In kind it is functional. The note with it: Mus musculus, Balb/c, T-cell, 48 h. Summed up:
as §1

Series [14] is described as follows: Immunostimulant activity in Balb/c mouse B cells assessed as inhibition of LPS-induced cell proliferation at 10^-5 M after 48 hrs by MTT assay. In kind it is functional. Put shortly:
as §1

Series [15] is described as follows: Immunosuppressive activity in Balb/c mouse T cells assessed as inhibition of concanavalin A-induced cell proliferation at 10^-6 M after 48 hrs by MTT assay. Format: functional. Particulars: Mus musculus, Balb/c, T-cell, 48 h. Put shortly: as §1
The nature of series [16]: Immunostimulant activity in Balb/c mouse T cells assessed as inhibition of concanavalin A-induced cell proliferation at 10^-5 M after 48 hrs by MTT assay. In kind it is functional. Put shortly:
as §1

Series [17] is described as follows: Immunostimulant activity in Balb/c mouse B cells assessed as inhibition of LPS-induced cell proliferation at 10^-6 M after 48 hrs by MTT assay. Format: functional. Put shortly: as §1
Series [18] can be described thus: Immunostimulant activity in Balb/c mouse B cells assessed as inhibition of LPS-induced cell proliferation at 10^-4 M after 48 hrs by MTT assay. In kind it is functional. Summed up: as §1

Take `Cc1cc(OCc2cnnn2-c2cc(F)c(F)cc2Br)c(C)c2c1CC[C@H]1[C@H](C)C(=O)O[C@@H]21`: the inhibition (as a rule, the relative decrease from the control value, in per cent) at 100 µM in series [1] came to 15.7%; in series [11], 7.14%. In addition, the inhibition at 10 µM in series [2] was found to be 21.4%; in [8], 20%. Further, the inhibition at 1 µM in series [3] is 20%; in [10] it was 21.4%. Also, the Activity entry in series [4], in [5], in series [6], in series [7], in series [9] and in [12] was “Toxic” throughout.
`Cc1cc(OCc2cnnn2-c2ccc(Br)cc2)c(C)c2c1CC[C@H]1[C@H](C)C(=O)O[C@@H]21`: the inhibition at 100 µM in series [13] came out at 48.8%; in series [11], 15.4%. The Activity result in series [4], in series [5], in series [6], in series [7], in series [9] and in series [12] was “Non-toxic” in each case. Further, the inhibition at 10 µM in [14] stood at 36.8%; in series [16], 2.43%. Besides, the inhibition at 1 µM is 1.21% in series [15] and 26.5% in series [17].
For `Cc1cc(O)c(C)c2c1CC[C@H]1[C@H](C)C(=O)O[C@@H]21`, the figures for the inhibition at 100 µM in [13] and in [18] were 80.5% and 18.8%, respectively. The inhibition at 10 µM in series [2] came to 23.9%; in series [8], 24.4%. For the same molecule, the values for the inhibition at 1 µM in [3] and in [15] were 23.1% and 20.7%, respectively. For the same molecule, the Activity result in [4], in series [5], in [6], in series [7], in series [9] and in [12] was “Non-toxic” throughout.
For the molecule `Cc1cc(OCc2cnnn2-c2ccc3ccccc3c2)c(C)c2c1CC[C@H]1[C@H](C)C(=O)O[C@@H]21`, the results for the inhibition at 100 µM in series [13] and in series [11] were 13.4% and 1.7%, respectively. The inhibition at 10 µM worked out at 23.1% in [2] and 2.43% in series [16]. The Activity result was “Non-toxic” in series [4]; “Non-toxic” in [5]; “Toxic” in series [6]; “Non-toxic” in [7]; “Toxic” in series [9]; “Non-toxic” in [12]. Also, the inhibition at 1 µM in [10] came to 12.2%; in series [17], 7.69%.
In the case of `COc1ccc(-n2nncc2COc2cc(C)c3c(c2C)[C@@H]2OC(=O)[C@@H](C)[C@@H]2CC3)cc1OC`, the results for the inhibition at 100 µM in [13] and in [18] were 90.2% and 12.8%, respectively. The inhibition at 10 µM amounted to 0.85% in series [2] and 15.8% in [16]. The Activity result was “Non-toxic” in [4]; “Non-toxic” in series [5]; “Toxic” in series [6]; “Non-toxic” in series [7]; “Toxic” in [9]; “Non-toxic” in [12]. Also, the inhibition at 1 µM was 75.6% in series [10] and 15.4% in series [17].
Regarding `C#CCOc1cc(C)c2c(c1C)[C@@H]1OC(=O)[C@@H](C)[C@@H]1CC2`, the inhibition at 100 µM in series [1] is 12.2%; in [11], 36.8%. Besides, the inhibition at 10 µM in series [2] was determined as 22.2%; in series [8], 1.21%. Further, the values for the inhibition at 1 µM in series [3] and in [10] were 29.9% and 24.4%, respectively. The Activity result is “Toxic” in series [4]; “Toxic” in series [5]; “Non-toxic” in series [6]; “Non-toxic” in series [7]; “Non-toxic” in series [9]; “Non-toxic” in series [12].
For `Cc1cc(OCc2cnnn2-c2ccc(Cl)nc2)c(C)c2c1CC[C@H]1[C@H](C)C(=O)O[C@@H]21`, the inhibition at 100 µM in series [13] amounted to 8.57%; in series [18] it was 75.7%. In addition, the inhibition at 10 µM amounted to 8.57% in series [2] and 12.8% in series [16]. Also, the Activity result in [4] is “Toxic”; in series [5], “Toxic”; in series [6] it was “Non-toxic”; in series [7] it was “Non-toxic”; in [9], “Non-toxic”; in series [12], “Non-toxic”. Besides, the inhibition at 1 µM turned out to be 20.8% in series [15] and 45.7% in [17].
In the case of `Cc1cc(OCc2cnnn2/C=C/c2ccccc2)c(C)c2c1CC[C@H]1[C@H](C)C(=O)O[C@@H]21`, the inhibition at 100 µM was 95.1% in [1] and 36.8% in series [11]. In addition, the inhibition at 1 µM stood at 7.69% in [3] and 95.1% in series [15]. Moreover, the Activity entry in series [4], in series [5], in [6], in [7], in series [9] and in series [12] was “Non-toxic” throughout. For the same molecule, the results for the inhibition at 10 µM in series [14] and in series [8] were 48.7% and 95.1%, respectively.
Consider `CC(=O)Nc1ccc(-n2nncc2COc2cc(C)c3c(c2C)[C@@H]2OC(=O)[C@@H](C)[C@@H]2CC3)cc1`, for which the results for the inhibition at 100 µM in [13] and in [18] were 27.5% and 16.7%, respectively. Also, the inhibition at 10 µM in series [2] was found to be 15%; in series [16] it was 13.3%. Further, the inhibition at 1 µM was 25% in series [3] and 20% in series [15]. Moreover, the Activity result in series [4] is “Toxic”; in series [5], “Toxic”; in series [6], “Toxic”; in [7], “Non-toxic”; in series [9], “Toxic”; in [12] it was “Non-toxic”.
For the molecule `Cc1cc(OCc2cnnn2-c2ccc(-c3ccccc3)cc2)c(C)c2c1CC[C@H]1[C@H](C)C(=O)O[C@@H]21`, the inhibition at 100 µM was 2.43% in series [13] and 15.4% in series [18]. Also, the inhibition at 10 µM in series [2] came out at 3.41%; in series [16], 63.4%. For the same molecule, the Activity result was “Non-toxic” in series [4]; “Non-toxic” in [5]; “Toxic” in series [6]; “Non-toxic” in [7]; “Toxic” in series [9]; “Non-toxic” in series [12]. Moreover, the inhibition at 1 µM in [10] came to 35.4%; in series [17], 17.9%.
`COc1ccc(F)c(-n2nncc2COc2cc(C)c3c(c2C)[C@@H]2OC(=O)[C@@H](C)[C@@H]2CC3)c1Br`: the inhibition at 100 µM in series [1] turned out to be 45.7%; in [11], 24.3%. Moreover, the figures for the inhibition at 1 µM in series [3] and in [15] were 1.42% and 14.3%, respectively. Moreover, the Activity result in [4], in [5], in series [6], in series [7], in [9] and in [12] was “Toxic” throughout. The results for the inhibition at 10 µM in series [14] and in series [8] were 1.42% and 37.1%, respectively.
On to `Cc1cc(OCc2cnnn2-c2ccc(Br)c3ccccc23)c(C)c2c1CC[C@H]1[C@H](C)C(=O)O[C@@H]21`, for which the inhibition at 100 µM in series [1] is 10%; in [18] it was 12.8%. Also, the inhibition at 10 µM in [2] was 17.1%; in [8] it was 48.6%. Moreover, the Activity entry in series [4] is on record as “Non-toxic”; in [5], “Non-toxic”; in series [6] it was “Toxic”; in series [7] it was “Toxic”; in series [9], “Toxic”; in [12], “Toxic”. The inhibition at 1 µM in series [10] turned out to be 30%; in series [17], 27.1%.
